TAAR1 ag: agonists of human TAAR1; activation, % at 3 µM; CHO RD-HGA16 TAAR1, Fluo-8 calcium fluorescence; vehicle wells 0%, saturating PEA agonist 100%; actives 0.99% (n = 360,000); AID 624467;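 active = activation above the mean activation of all test compounds in the run plus 3 SD, cut at about 38% in these data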
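System: CHO RD-HGA16 cells carrying human TAAR1 plus Gα16; Incubation: 17-24 h seeding, 75 min 37 °C dye, 30 min RT; Measured by: Fluo-8 fluorescence, 5 s baseline then 140 s kinetic read; Control set: DMSO and PEA EC100; Replication: single well for each compound.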
GPR7 antag: human neuropeptides B/W receptor 1 antagonism; AID 1861; GPR7-expressing cells, fluorescence antagonist assay; inhibition, % at 4.4 µM; actives 1.1% (n = 290,000); P48145; in the data active = inhibition above about 16%, passing the limit was not always enough;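 note: cells stimulated with the agonist NPW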
CHO parental Ca: counter-screen: ATP calcium response change in parental CHO cells | AID 463079 | inhibition, % at 5.6 µM | actives 0.63% (n = 330,000) | parental CHO-K1, ATP-induced calcium, Fluo-8 fluorescence;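 active = inhibition above that plate's mean sample inhibition plus 3 SD, cut at about 26% in these data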
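material = parental CHO cells | also added = ATP as calcium-mobilizing challenge | dosing = single point at 5.6 µM | detection = intracellular calcium via Fluo-8 no-wash fluorescent dye | read-out = % inhibition | benchmarks = low control ATP plus DMSO, high control DMSO only | repeats = one well per compound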
OX1R antag-1: antagonists of human orexin 1 receptor | CHO/OX1R cells, Fluo-8 calcium fluorescence, orexin A | inhibition, % at 5 µM | O43613 | actives 0.43% (n = 330,000);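 active = inhibition above its plate's threshold, mean inhibition of all tested compounds on the plate plus 3 SD, cut at about 37% in these data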
Target sequence (O43613 whole entry, looked up): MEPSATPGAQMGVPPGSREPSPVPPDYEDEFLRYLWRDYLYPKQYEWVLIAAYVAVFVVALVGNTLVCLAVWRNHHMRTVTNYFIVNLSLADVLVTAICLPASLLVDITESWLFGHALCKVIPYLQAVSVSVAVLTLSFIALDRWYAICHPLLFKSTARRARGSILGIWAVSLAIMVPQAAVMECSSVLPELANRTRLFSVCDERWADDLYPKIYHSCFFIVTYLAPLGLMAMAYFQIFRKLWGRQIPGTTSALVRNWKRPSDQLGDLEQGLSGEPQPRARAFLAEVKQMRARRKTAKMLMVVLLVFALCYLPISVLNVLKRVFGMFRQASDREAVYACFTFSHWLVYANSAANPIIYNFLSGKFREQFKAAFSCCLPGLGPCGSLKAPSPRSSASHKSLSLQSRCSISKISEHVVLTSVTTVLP
OX1R antag-2: antagonists of human orexin 1 receptor (OX1R); OX1R-expressing cells, FRET antagonist read-out; inhibition, % at 6.6 µM; actives 1.8% (n = 330,000); AID 485270; in the data active = inhibition mostly above about 38%, no sharp cut-off; inactive = mostly below about 40%
TAAR1 antagonist: antagonists of human TAAR1. Q96RJ0. CHO RD-HGA16 TAAR1, Fluo-8 calcium fluorescence, antagonist. inhibition, % at 3 µM. actives 1.5% (n = 360,000). AID 624466;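 active = inhibition above a per-plate cutoff, the mean inhibition of test compounds on that plate plus 3 SD, cut at about 49% in these data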
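Assay system: RD-HGA16 CHO cells with stable hTAAR1 and Gα16 / Reagent: EC80 β-phenethylamine stimulus / Doses: 3 µM, single point / Timing: dye loading 75 min at 37 °C, then 30 min room temperature / Measured by: Fluo-8 intracellular calcium dye fluorescence, real-time kinetic reads / Controls: vehicle wells and EC80 agonist wells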
Numbers stand for hits; i = inactive; nt = no result given. Most compounds without a hit are left out; they make up all but 4.5% or so of the library.

SMILES	TAAR1 ag	GPR7 antag	CHO parental Ca	OX1R antag-1	OX1R antag-2	TAAR1 antagonist
CC(C)(C)S(=O)N1Cc2cc(C(=O)NCC(F)(F)F)nc(-c3cccc(-c4cccc(F)c4)c3)c2[C@H]1CCO (stereo partly drawn)	i	nt	nt	nt	nt	62.0
CCCOC(=O)c1ccc(Oc2c(-c3ccc(O)cc3O)n[nH]c2C)cc1	i	i	50.1	i	i	i
CCOc1cc(CNCCCN2CCOCC2)cc(Br)c1OCc1ccccc1Cl	i	39	i	i	i	i
CCOC(=O)c1oc2ccccc2c1COC(=O)CNC(=O)c1ccccc1OC	i	nt	i	i	68	i
COc1ccc(NC(=O)C2=Cc3cccc(OC)c3OC2)cc1	i	20.4	i	i	i	i
COc1ccc(OCC(=O)NC2CCSc3ccccc32)cc1 (stereo not drawn)	i	nt	i	i	i	i
COc1cccc2cc(C(C)N(CCCN3CCOCC3)C(=S)Nc3cccc(C)c3C)oc12 (stereo not drawn)	39	i	i	i	i	i
Cc1ccccc1CN(C)Cc1cc(=O)oc2c(C)c(C)ccc12	i	i	i	i	i	51
COC(=O)[C@]1(Cc2ccccc2)N[C@H](CN(C)C(=O)Nc2ccc(C(F)(F)F)cc2)[C@@H]2C(=O)N(C)C(=O)[C@@H]21	i	nt	i	i	i	i
COc1ccc(-c2noc(CCC(=O)NCC3CCN(Cc4cccc(C)c4)CC3)n2)cc1	i	i	i	i	i	i
COCCCNC(=O)/C(C#N)=C1\N=C(NC(=O)c2cccs2)c2ccccc21	i	i	i	i	47	i
O=C1NC(=O)/C(=C\c2ccc(Br)o2)S1	i	i	i	i	38	i
CCc1ccc([C@@H]2CC=C(C(=O)O)[C@H](c3ccccc3F)N2S(=O)(=O)c2ccc(C)cc2)cc1	i	nt	i	i	60	i
CCn1c(SCc2nc(-c3ccccc3)no2)nc2ccccc21	i	i	i	i	53.9	i
Cc1cc(NS(=O)(=O)c2ccccc2)ccc1NS(=O)(=O)c1ccccc1	i	nt	nt	nt	nt	i
CN(Cc1cccs1)C(=O)Cn1cnc2cc([N+](=O)[O-])ccc2c1=O	i	i	i	i	40	i
O=C(O)CSc1nnc(-c2ccc(Cl)cc2Cl)n1Cc1ccccc1	i	i	i	i	i	i
c1ccc2c(CCNc3ncnc4nc[nH]c34)cccc2c1	i	i	34	i	i	67
CC1CCN(C(=O)COC(=O)CSc2ccc(C(N)=O)cc2[N+](=O)[O-])CC1	i	nt	i	i	63.1	i
CCCNNC(=O)C(O)(c1ccccc1)c1ccccc1	i	i	i	i	i	i
CCNC(=S)N/N=C/c1cccc(/C=N/NC(=S)NCC)c1	i	i	i	i	i	i
CCOC(=O)C1CCCN(S(=O)(=O)c2ccc(S(=O)(=O)N3CCCC3)cc2)C1 (stereo not drawn)	i	nt	37	i	i	i
O=C(Oc1c(Cl)cc(Cl)c2cccnc12)c1ccco1	i	i	34	i	i	i
COc1ccc(-c2nc3ccccc3n2Cc2ccccc2)cc1	i	i	i	i	i	i
COCCNC(=S)N(CCc1c(C)[nH]c2ccc(F)cc12)Cc1cccs1	i	20	i	i	i	i
SMILES	TAAR1 ag	GPR7 antag	CHO parental Ca	OX1R antag-1	OX1R antag-2	TAAR1 antagonist
CCOC(=O)C1CCCN(C(=S)Nc2ccc(F)cc2)C1 (stereo not drawn)	51	i	i	i	i	i
CCCc1c(-c2cccc(Cl)c2)ncn1CCc1ccccc1OC	i	nt	nt	nt	nt	53
C/C(N)=C(/C#N)C(=O)CSc1nnnn1-c1ccc(C)cc1	i	15	i	i	i	i
CC[C@H](NC(=O)[C@@H](Cc1ccccc1)NC(=O)[C@H]1O[C@@H](n2cnc3c(=O)[nH]c(N)nc32)[C@H](O)[C@@H]1O)c1ccccc1	i	nt	nt	nt	nt	i
CC(C)C[C@H]1COc2cc(NCCO)ccc2S(=O)(=O)N1	i	nt	nt	nt	nt	i
COc1ccccc1NC(=O)N(C)C[C@@H]1OCc2cnnn2CCCC(=O)N([C@H](C)CO)C[C@H]1C	i	nt	nt	nt	nt	i
CCCNc1nc2c(c(=O)n(C)c(=O)n2C)n1CCc1ccccc1	i	i	i	i	i	i
COc1ccccc1OCC(=O)Nc1oc(-c2ccccc2)c(-c2ccccc2)c1C#N	i	i	i	i	50	i
CCOC(=O)C1=CN(CC)S(=O)(=O)NC1c1cccc(OC)c1 (stereo not drawn)	i	nt	i	i	i	i
CC(=O)OCCCNc1cc(SCc2ccco2)c2nonc2c1[N+](=O)[O-]	i	i	i	i	73	i
CCOC(=O)c1ccc(CNCc2ccc(Br)cc2)cc1	i	i	i	i	i	i
CC(C)(C)OC(=O)CNC(=O)c1[nH]cnc1C(=O)NC1CCN(C(=O)OC(C)(C)C)CC1	i	i	i	i	i	i
O=C(COC(=O)c1ccccc1NCCO)NCCc1ccccc1	i	nt	i	i	i	i
CC(=O)N1CCN(c2ccc(N3CCN(Cc4ccccc4)[C@H](C)C3)c(C)c2)[C@H](C)C1	i	nt	nt	nt	nt	i
CC(C)C(NC(=O)c1ccccc1)C(=O)OCC(=O)N1CCN(c2ccccc2)CC1 (stereo not drawn)	i	nt	i	i	i	i
CCc1cc(CNC(=O)c2ccc(OC3CCN(C(C)=O)CC3)c(OC)c2)on1	i	i	i	i	i	i
Cc1cc(S(=O)(=O)c2ccc(Cl)cc2)nc(S(=O)(=O)c2ccc(Cl)cc2)c1C#N	i	nt	nt	nt	nt	68
COCCn1c(SCC(=O)Nc2ccccc2)nc2c(oc3ccccc32)c1=O	i	i	i	i	i	i
CC1CCCN(C(=O)COC(=O)c2cc([N+](=O)[O-])ccc2N2CCOCC2)C1 (stereo not drawn)	i	nt	i	i	i	i
NC(=S)N/N=C/c1ccc2cccc(OCc3ccccc3)c2n1	i	i	i	i	i	i
CCCCS(=O)(=O)N1CCCc2nc(-c3ccc(F)cc3)ccc21	i	nt	nt	nt	nt	i
O=C(O)CCC(=O)NCCc1cccc(Cl)c1	38	i	i	i	i	i
Cc1cc2c(c(=O)o1)[C@@]1(C(=O)N(C)c3ccccc31)C1=C(CCC1=O)O2	i	nt	nt	nt	nt	i
CC(=O)NCc1ccc(OCCCN2CCC(C(O)(c3ccccc3)c3ccccc3)CC2)cc1	i	nt	nt	nt	nt	i
COCCCN1C(=O)C(CC(=O)NC(c2ccccc2)c2ccccc2)CC(C(=O)N(C(C)C)C(C)C)=C1C (stereo not drawn)	i	nt	nt	nt	nt	i
CCCCNC(=O)c1sc(=S)n2c1[nH]c(=O)c1ccccc12	i	i	i	i	52	i
O=S(=O)(c1cccc2nsnc12)N1CCCCC1	i	i	i	i	i	i
O=[N+]([O-])c1c(N2CCN(CCO)CC2)nc2ccccn12	i	i	i	i	70	i
COc1ccc(-c2cc(C(=O)Nc3c(F)cc(F)cc3Br)no2)cc1	i	i	i	i	i	i
Cc1ccc(S(=O)(=O)N2CCCCC2)cc1NCC(=O)Nc1ccc(Br)cc1F	i	nt	nt	nt	nt	57

Bioassay records: PubChem, The Scripps Research Institute Molecular Screening Center
